Experimental data published in publication PMC9616053 (ACS chemical neuroscience, 2022).
*1 amine or outer side, *2 acyl side, *3 side chain or, on linkers, in order; H or OH if unused. Where a SMILES comes first, the peptide text is derived from it. [ ]: non-standard residue; d: D form. X1 = Cc1ccc2c(c1)CCN([*:1])[C@@H]2C(=O)[*:2]

Columns and labels:
Casp3 = target: T1, Casp3 (Homo sapiens, UniProt P42574); assay: fluorescence-based in vitro biochemical; settings: for Casp2 Selectivity, Ki (Casp3) / Ki (Casp2): Table 1
T1 sequence (P42574 29-175 limits assumed): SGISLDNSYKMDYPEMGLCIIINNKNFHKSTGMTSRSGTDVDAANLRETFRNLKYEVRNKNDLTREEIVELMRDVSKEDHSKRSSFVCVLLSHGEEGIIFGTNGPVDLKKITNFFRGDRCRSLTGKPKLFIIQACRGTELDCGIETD
T1 sequence (P42574 176-277 limits assumed): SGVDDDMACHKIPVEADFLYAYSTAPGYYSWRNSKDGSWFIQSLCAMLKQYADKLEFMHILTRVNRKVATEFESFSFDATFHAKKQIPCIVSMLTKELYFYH

Casp1 = target: T2, Casp1 (Homo sapiens, UniProt P29466); assay: in vitro caspase panel assay, Casp1; format: biochemical
T2 sequence (P29466 120-297 limits assumed): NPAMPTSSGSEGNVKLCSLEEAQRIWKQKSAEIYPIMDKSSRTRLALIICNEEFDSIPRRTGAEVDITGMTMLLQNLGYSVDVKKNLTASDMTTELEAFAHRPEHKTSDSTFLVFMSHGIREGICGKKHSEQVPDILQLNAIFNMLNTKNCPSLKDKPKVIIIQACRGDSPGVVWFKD
T2 sequence (P29466 317-404 limits assumed): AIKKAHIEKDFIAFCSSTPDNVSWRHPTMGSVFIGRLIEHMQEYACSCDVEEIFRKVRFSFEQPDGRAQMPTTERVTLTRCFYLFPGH

Casp6 = target: T3, Casp6 (Homo sapiens, UniProt P55212); assay: in vitro caspase panel assay, Casp6; format: biochemical
T3 sequence (P55212 24-179 limits assumed): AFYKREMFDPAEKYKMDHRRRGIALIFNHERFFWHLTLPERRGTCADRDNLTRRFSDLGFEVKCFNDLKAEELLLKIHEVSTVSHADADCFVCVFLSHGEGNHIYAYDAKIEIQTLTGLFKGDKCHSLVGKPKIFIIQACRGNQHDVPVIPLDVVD
T3 sequence (P55212 194-293 limits assumed): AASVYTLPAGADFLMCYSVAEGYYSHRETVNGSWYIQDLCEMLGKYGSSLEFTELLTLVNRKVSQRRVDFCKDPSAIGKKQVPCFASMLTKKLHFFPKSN

Casp7 = target: T4, Casp7 (Homo sapiens, UniProt P55210); assay: in vitro caspase panel assay, Casp7; format: biochemical
T4 sequence (P55210 24-198 limits assumed): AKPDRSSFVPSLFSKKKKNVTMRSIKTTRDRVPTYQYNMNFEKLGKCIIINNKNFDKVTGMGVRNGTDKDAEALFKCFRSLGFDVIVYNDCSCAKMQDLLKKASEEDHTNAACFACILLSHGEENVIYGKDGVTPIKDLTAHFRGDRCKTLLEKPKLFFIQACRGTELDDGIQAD
T4 sequence (P55210 207-303 limits assumed): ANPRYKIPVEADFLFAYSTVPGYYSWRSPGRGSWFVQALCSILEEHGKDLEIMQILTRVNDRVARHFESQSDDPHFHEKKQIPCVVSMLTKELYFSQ

Casp9 = target: T5, Casp9 (Homo sapiens, UniProt P55211); assay: in vitro caspase panel assay, Casp9; format: biochemical
T5 sequence (P55211 1-315 limits assumed): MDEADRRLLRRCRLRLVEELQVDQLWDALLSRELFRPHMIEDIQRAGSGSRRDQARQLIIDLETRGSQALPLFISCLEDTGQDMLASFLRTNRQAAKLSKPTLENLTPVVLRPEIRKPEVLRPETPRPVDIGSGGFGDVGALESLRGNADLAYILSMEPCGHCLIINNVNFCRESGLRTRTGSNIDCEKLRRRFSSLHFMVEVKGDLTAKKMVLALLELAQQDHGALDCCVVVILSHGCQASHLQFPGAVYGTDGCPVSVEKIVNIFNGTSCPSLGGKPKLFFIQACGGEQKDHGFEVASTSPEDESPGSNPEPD
T5 sequence (P55211 331-416 limits assumed): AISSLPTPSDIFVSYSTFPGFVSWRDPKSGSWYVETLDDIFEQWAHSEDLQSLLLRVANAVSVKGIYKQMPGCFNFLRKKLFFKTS

Cathepsin B = Cathepsin B (Homo sapiens, UniProt P07858); assay: Cathepsin B inhibition; format: biochemical
[1] = system: primary hippocampal neurons from transgenic mice overexpressing P301S tau; assay: mEPSC recording in primary hippocampal neurons from PS19; format: cell-based, mouse; settings: 10 μM, 3 days; for average frequency of mEPSCs: six groups
Casp2 = target: T6, Casp2 (Homo sapiens, UniProt P42575); assay: fluorescence-based in vitro biochemical
T6 sequence (P42575 170-325 limits assumed): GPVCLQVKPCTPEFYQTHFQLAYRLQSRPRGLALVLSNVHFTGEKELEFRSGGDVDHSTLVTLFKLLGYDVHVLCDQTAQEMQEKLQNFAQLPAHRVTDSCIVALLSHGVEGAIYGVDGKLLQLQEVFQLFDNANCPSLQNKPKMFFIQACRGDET
T6 sequence (P42575 348-452 limits assumed): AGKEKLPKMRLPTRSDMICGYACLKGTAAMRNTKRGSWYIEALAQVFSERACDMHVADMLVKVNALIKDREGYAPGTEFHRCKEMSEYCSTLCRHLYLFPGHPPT

Thrombin a = Thrombin a (Homo sapiens, UniProt P00734); assay: Thrombin a inhibition; format: biochemical
[2] = target: T7, Casp2-mediated cleavage of tau at D314 (Homo sapiens, UniProt P42575); assay: in vitro caspase-2-catalyzed tau cleavage assay; format: biochemical
T7 sequence (P42575 170-325 limits assumed): T6 sequence (P42575 170-325 limits assumed)
T7 sequence (P42575 348-452 limits assumed): T6 sequence (P42575 348-452 limits assumed)

[3] = system: cultured rat hippocampal neurons expressing P301S tau; format: cell-based; settings: 10 μM for 3 days, versus untreated wild-type and P301S tau neurons
How it was run: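 Primary hippocampal cultures from Sprague-Dawley rat pups at postnatal day 0 or 1. At 5–7 DIV, neurons were co-transfected with plasmids for DsRed (morphology label) and GFP-tagged wild-type or P301S tau. Test compound was added at 17–18 DIV for 3 days. Live neurons were imaged at 20–21 DIV.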

Row | SMILES | Casp2 Selectivity, Ki (Casp3) / Ki (Casp2) (Casp3) | Ki (Casp1) [µM] | Ki (Casp6) [µM] | Ki (Casp7) [µM] | Ki (Casp9) [µM] | IC50 (Cathepsin B) [µM] | cumulative curve of mEPSC amplitudes, Tau −/+ compared with Tau −/− [1] | average frequency of mEPSCs [1] | Ki (Casp2) [µM] | Ki (Casp3) [µM] | selectivity Casp2 versus Casp1 (Casp1) [fold] | selectivity Casp2 versus Casp6 (Casp6) [fold] | selectivity Casp2 versus Casp7 (Casp7) [fold] | selectivity Casp2 versus Casp9 (Casp9) [fold] | activity at cathepsin B (Cathepsin B) | IC50 (Thrombin a) [µM] | activity at thrombin (Thrombin a) | IC50 [2] [µM] | density of dendritic spines [3] | average amplitude of mEPSC responses, Tau −/+ versus Tau −/− neurons [1]
1 | CC(=O)N[C@H](C(=O)N[C@@H](CC(=O)O)C(=O)N[C@H](C(=O)N1CCc2cc(C)ccc2[C@H]1C(=O)N[C@H](C=O)CC(=O)O)C(C)C)C(C)C [Compound 2b, (S)-3-((S)-2-acetamido-3-methylbutanamido)-4-(((S)-1-((S)-1-(((S)-1-carboxy-3-oxopropan-2-yl)carbamoyl)-6-methyl-3,4-dihydroisoquinolin-2(1H)-yl)-3-methyl-1-oxobutan-2-yl)amino)-4-oxobutanoic acid] (Ac-VDV[X1]D-aldehyde) | 70 | 2.75 | > 100 | > 31.6 | > 31.6 | 38 | shifted to the left but less markedly | no significant differences |  |  |  |  |  |  |  |  |  |  |  | 
2 | Cc1ccc2c(c1)CCN(C(=O)[C@@H](NC(=O)[C@H](CCCC(=O)O)NC(=O)[C@@H]1Cc3ccccc3N1)C(C)C)[C@@H]2C(=O)N[C@H](C#N)CC(=O)O [Compound 1, (S)-6-(((S)-1-((S)-1-(((S)-2-carboxy-1-cyanoethyl)carbamoyl)-6-methyl-3,4-dihydroisoquinolin-2(1H)-yl)-3-methyl-1-oxobutan-2-yl)amino)-5-((S)-indoline-2-carboxamido)-6-oxohexanoic acid] | 123 | > 100 | > 100 | 15.8 | > 31.6 | 18.6 | not significantly shifted | no significant differences | 0.00759 | 0.933 | > 2000 | > 2000 | > 2000 | > 2000 | weak activity | > 100 | weak activity | 2.02 | no significant differences | do not differ significantly
